# Source: ChEMBL document CHEMBL1154177, “Special ergolines are highly selective, potent antagonists of the chemokine receptor CXCR3: discovery, characterization and preliminary SAR of a promising lead” (Bioorg Med Chem Lett, 2009)
# pIC50: −log10 of the molar value.
# What was measured:
# [1] = molecular target: T1, C-X-C chemokine receptor type 3 (Homo sapiens, UniProt P49682); assay: Displacement of [125I]I-TAC from human CXCR3 expressed in CHO cells by scintillation proximity assay; format: cell-based
# T1 sequence (P49682 whole entry): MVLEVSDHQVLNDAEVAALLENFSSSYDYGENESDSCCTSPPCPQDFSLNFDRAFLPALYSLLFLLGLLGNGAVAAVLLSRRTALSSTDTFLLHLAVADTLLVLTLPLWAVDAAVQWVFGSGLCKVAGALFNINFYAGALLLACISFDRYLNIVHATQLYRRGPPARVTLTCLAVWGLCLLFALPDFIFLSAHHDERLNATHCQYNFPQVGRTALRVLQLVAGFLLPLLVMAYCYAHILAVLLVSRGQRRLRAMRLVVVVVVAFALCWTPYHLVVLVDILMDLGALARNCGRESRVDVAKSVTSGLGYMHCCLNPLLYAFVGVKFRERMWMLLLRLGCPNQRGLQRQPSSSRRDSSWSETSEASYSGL
# Procedure, shortened: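 Membranes came from CHO cells transfected with human CXCR3. Serial dilutions of inhibitor were incubated for 2 h at room temperature with 125I-labelled I-TAC (CXCL11), the membranes and WGA-coated PVT beads. Binding was read by scintillation proximity.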
# [2] = molecular target: 5-hydroxytryptamine receptor 2A (Homo sapiens, UniProt P28223); assay: Inhibition of 5HT2A receptor
# [3] = molecular target: 5-hydroxytryptamine receptor 2B (Homo sapiens, UniProt P41595); assay: Inhibition of 5HT2B receptor
# [4] = molecular target: 5-hydroxytryptamine receptor 2C (Homo sapiens, UniProt P28335); assay: Inhibition of 5HT2C receptor
# [5] = molecular target: 5-hydroxytryptamine receptor 6 (Homo sapiens, UniProt P50406); assay: Inhibition of 5HT6 receptor
# [6] = molecular target: 5-hydroxytryptamine receptor 7 (Homo sapiens, UniProt P34969); assay: Inhibition of 5HT7 receptor
# D(1A) dopamine receptor = D(1A) dopamine receptor (Homo sapiens, UniProt P21728); assay: Inhibition of dopamine D1 receptor
# D(2) dopamine receptor = D(2) dopamine receptor (Homo sapiens, UniProt P14416); assay: Inhibition of dopamine D2 receptor
# D(3) dopamine receptor = D(3) dopamine receptor (Homo sapiens, UniProt P35462); assay: Inhibition of dopamine D3 receptor
# D(4) dopamine receptor = D(4) dopamine receptor (Homo sapiens, UniProt P21917); assay: Inhibition of dopamine D4.4 receptor
# [7] = Inhibition of adrenergic alpha1 receptor
# [8] = molecular target: Alpha-2A adrenergic receptor (Homo sapiens, UniProt P08913); assay: Inhibition of adrenergic alpha2A receptor
# [9] = molecular target: Alpha-2C adrenergic receptor (Homo sapiens, UniProt P18825); assay: Inhibition of adrenergic Alpha-2C receptor
# [10] = molecular target: Beta-1 adrenergic receptor (Homo sapiens, UniProt P08588); assay: Inhibition of adrenergic beta-1 receptor
# [11] = molecular target: T1, C-X-C chemokine receptor type 3; assay: Antagonist activity at human CXCR3 expressed in L1.2 cells assessed as inhibition of I-TAC-induced Ca2+ mobilization by FLIPR assay; format: functional, cell-based
# Procedure, shortened: (§1)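 CXCR3-transfected L1.2 mouse pre-B cells were loaded with Fluo-4 and washed. They were pre-incubated with inhibitor for 2 h at room temperature, then stimulated with I-TAC. The transient rise in intracellular Ca2+ was read on a FLIPR.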
# [12] = molecular target: T2, C-X-C chemokine receptor type 3 (Mus musculus, UniProt O88410); assay: Displacement of [125I]I-TAC from mouse CXCR3 expressed in CHO cells by scintillation proximity assay; format: cell-based
# [13] = molecular target: T2, C-X-C chemokine receptor type 3; assay: Antagonist activity at mouse CXCR3 expressed in L1.2 cells assessed as inhibition of I-TAC-induced Ca2+ mobilization by FLIPR assay; format: functional, cell-based; procedure, shortened: as §1
# Cytochrome P450 1A2 = Cytochrome P450 1A2 (Homo sapiens, UniProt P05177); assay: Inhibition of CYP1A2; format: ADME
# Cytochrome P450 2C9 = Cytochrome P450 2C9 (Homo sapiens, UniProt P11712); assay: Inhibition of CYP2C9; format: ADME
# Cytochrome P450 2C19 = Cytochrome P450 2C19 (Homo sapiens, UniProt P33261); assay: Inhibition of CYP2C19; format: ADME
# Cytochrome P450 2D6 = Cytochrome P450 2D6 (Homo sapiens, UniProt P10635); assay: Inhibition of CYP2D6; format: ADME
# Cytochrome P450 3A4 = Cytochrome P450 3A4 (Homo sapiens, UniProt P08684); assay: Inhibition of CYP3A4; format: ADME
# [14] = molecular target: Voltage-gated inwardly rectifying potassium channel KCNH2 (Homo sapiens, UniProt Q12809); assay: Inhibition of human ERG
# [15] = Lipophilicity, log P of the compound; format: physicochemical; conditions: octanol/water
# [16] = Solubility in pH 1.0 buffer; format: physicochemical
# [17] = Solubility in pH 6.8 buffer; format: physicochemical
# [18] = Fraction unbound in human; format: ADME, organism-based; conditions: in vivo
# [19] = Fraction unbound in rat; format: ADME, organism-based; conditions: in vivo
# [20] = molecular target: 5-hydroxytryptamine receptor 1A (Homo sapiens, UniProt P08908); assay: Inhibition of 5HT1A receptor
# Chain of 5-hydroxytryptamine receptor 2B (P41595 whole entry): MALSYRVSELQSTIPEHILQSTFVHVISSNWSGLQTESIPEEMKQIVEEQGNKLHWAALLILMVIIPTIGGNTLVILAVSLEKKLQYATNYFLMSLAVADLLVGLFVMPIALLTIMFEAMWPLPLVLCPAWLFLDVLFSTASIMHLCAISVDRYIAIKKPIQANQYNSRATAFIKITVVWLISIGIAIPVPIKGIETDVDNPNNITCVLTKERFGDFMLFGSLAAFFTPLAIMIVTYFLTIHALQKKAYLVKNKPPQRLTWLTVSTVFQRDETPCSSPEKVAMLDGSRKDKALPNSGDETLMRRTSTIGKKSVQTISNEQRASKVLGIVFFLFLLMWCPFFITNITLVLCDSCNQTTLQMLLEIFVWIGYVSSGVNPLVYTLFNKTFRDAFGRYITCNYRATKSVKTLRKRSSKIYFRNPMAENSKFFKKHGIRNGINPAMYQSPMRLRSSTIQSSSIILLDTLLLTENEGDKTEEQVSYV
# Chain of 5-hydroxytryptamine receptor 7 (P34969 whole entry): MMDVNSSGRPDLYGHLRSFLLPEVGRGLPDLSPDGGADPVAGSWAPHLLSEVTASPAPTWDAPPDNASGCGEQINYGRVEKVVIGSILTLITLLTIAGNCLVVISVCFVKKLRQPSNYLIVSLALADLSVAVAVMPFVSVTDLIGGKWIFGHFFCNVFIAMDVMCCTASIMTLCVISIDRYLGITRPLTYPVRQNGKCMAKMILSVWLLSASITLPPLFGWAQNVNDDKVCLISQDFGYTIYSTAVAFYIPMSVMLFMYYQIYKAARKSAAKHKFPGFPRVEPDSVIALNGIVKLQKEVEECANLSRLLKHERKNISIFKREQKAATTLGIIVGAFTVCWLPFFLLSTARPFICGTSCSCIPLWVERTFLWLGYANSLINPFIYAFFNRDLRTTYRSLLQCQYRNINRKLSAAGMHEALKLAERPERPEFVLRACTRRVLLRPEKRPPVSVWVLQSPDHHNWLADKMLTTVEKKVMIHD
# Chain of 5-hydroxytryptamine receptor 2C (P28335 whole entry): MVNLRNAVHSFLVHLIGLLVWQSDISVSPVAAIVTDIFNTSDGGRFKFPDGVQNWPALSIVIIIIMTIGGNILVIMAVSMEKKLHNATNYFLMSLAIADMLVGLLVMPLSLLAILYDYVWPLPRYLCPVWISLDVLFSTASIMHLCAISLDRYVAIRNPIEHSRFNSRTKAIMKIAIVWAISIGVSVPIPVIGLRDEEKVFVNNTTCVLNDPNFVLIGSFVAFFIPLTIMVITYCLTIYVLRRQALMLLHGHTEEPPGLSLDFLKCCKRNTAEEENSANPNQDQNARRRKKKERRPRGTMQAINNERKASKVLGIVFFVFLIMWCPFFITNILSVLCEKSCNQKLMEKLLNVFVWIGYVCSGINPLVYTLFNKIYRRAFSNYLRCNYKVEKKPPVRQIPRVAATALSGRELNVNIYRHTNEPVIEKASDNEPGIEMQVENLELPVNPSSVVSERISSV
# Chain of D(4) dopamine receptor (P21917 whole entry): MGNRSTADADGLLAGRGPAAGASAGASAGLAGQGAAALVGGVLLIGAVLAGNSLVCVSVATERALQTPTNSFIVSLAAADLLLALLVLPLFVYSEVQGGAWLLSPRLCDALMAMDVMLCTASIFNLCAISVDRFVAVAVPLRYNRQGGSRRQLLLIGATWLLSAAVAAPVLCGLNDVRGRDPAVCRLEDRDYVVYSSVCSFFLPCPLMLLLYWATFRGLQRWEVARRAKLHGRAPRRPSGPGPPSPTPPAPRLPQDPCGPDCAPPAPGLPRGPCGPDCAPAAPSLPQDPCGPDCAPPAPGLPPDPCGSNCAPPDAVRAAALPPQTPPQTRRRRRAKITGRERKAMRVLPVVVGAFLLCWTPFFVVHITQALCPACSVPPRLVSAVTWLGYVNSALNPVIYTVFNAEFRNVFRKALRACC
# T2 sequence (O88410 whole entry): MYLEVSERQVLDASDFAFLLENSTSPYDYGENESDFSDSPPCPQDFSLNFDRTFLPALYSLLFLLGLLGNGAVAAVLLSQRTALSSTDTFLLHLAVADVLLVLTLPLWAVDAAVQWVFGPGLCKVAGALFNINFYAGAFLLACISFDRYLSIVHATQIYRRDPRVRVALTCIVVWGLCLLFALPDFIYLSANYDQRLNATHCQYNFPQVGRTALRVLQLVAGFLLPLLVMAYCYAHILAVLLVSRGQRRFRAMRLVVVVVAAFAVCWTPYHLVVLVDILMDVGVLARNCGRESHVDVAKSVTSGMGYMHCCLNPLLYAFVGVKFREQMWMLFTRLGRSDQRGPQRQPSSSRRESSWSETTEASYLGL
# Chain of 5-hydroxytryptamine receptor 2A (P28223 whole entry): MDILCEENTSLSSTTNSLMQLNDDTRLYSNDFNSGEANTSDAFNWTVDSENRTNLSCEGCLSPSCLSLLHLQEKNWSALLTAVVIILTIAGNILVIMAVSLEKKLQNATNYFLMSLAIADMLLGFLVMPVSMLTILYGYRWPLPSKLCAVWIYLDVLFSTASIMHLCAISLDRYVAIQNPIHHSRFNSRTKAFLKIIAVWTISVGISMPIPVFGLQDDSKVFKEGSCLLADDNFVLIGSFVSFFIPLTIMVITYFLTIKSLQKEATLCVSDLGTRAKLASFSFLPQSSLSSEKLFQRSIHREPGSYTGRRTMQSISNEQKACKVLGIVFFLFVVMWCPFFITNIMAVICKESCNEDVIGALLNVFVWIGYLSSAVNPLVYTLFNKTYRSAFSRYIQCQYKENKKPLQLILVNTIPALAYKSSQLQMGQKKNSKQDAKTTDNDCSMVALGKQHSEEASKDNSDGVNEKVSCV
# Chain of 5-hydroxytryptamine receptor 6 (P50406 whole entry): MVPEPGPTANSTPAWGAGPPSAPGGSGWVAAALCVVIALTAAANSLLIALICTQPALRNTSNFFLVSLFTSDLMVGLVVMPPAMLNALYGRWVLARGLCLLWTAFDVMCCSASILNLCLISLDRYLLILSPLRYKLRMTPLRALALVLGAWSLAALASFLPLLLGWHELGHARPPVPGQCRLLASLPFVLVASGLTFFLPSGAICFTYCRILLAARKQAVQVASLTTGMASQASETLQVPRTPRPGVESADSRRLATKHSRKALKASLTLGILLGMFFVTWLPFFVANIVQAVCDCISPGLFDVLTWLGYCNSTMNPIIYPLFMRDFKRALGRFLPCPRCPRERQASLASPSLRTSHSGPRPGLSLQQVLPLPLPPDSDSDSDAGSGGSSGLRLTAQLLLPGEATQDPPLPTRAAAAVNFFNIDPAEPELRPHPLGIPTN
# Chain of Alpha-2A adrenergic receptor (P08913 whole entry): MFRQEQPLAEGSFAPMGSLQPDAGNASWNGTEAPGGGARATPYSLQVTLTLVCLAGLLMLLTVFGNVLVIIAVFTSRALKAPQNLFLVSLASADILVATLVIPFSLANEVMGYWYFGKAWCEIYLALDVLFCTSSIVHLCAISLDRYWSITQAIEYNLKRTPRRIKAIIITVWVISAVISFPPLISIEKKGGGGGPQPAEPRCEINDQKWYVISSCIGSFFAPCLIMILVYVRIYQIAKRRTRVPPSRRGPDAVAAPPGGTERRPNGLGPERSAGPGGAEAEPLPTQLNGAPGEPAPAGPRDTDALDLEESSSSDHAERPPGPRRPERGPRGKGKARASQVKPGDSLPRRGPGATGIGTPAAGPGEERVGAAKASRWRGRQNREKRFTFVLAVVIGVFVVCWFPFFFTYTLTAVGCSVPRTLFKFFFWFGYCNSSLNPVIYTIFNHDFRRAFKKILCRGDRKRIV
# Chain of D(2) dopamine receptor (P14416 whole entry): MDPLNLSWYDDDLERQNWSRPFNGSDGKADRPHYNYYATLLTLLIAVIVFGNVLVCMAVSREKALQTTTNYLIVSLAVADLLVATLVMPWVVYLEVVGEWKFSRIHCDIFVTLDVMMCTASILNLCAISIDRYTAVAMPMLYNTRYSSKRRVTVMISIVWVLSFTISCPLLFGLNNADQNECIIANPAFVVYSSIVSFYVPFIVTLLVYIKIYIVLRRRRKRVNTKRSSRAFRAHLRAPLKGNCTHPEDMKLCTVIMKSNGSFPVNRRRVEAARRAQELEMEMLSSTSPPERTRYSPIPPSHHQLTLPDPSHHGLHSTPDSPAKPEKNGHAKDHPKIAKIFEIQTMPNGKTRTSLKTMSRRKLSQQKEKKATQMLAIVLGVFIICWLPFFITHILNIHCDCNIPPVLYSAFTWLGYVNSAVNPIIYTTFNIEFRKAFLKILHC
# Chain of Beta-1 adrenergic receptor (P08588 whole entry): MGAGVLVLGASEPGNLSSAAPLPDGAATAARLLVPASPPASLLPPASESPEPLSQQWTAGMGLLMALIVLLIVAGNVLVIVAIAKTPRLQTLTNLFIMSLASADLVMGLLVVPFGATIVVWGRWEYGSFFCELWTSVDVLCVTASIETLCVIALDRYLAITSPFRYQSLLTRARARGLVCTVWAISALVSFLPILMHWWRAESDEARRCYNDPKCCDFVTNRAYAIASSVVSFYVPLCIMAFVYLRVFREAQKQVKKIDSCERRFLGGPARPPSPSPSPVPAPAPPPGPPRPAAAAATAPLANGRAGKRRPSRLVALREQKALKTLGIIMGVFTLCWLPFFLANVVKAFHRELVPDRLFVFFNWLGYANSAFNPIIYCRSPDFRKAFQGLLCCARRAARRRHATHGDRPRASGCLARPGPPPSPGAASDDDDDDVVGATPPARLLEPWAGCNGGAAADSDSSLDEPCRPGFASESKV
# Chain of Alpha-2C adrenergic receptor (P18825 whole entry): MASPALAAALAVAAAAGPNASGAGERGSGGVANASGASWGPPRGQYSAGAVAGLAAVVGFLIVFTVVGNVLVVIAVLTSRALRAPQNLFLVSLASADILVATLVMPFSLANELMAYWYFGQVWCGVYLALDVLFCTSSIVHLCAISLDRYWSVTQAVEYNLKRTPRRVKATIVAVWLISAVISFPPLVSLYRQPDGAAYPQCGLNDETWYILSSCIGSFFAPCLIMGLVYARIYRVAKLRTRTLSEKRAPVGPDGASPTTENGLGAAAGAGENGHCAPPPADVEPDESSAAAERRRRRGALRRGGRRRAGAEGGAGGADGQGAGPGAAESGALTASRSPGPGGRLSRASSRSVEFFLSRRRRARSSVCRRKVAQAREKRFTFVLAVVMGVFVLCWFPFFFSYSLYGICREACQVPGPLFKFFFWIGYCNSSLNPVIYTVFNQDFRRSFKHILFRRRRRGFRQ
structure (smiles),measurement,setting,value
CCN(CC)C(=O)[C@@H]1C=C2c3cccc4[nH]cc(c34)C[C@H]2NC1,pIC50,[1],< 5.00
same,pIC50,[2],8.22
same,pIC50,[3],7.27
same,pIC50,[4],5.89
same,pIC50,[5],7.80
same,pIC50,[6],6.84
same,pIC50,D(1A) dopamine receptor,< 5.00
same,pIC50,D(2) dopamine receptor,< 5.00
same,pIC50,D(3) dopamine receptor,< 5.00
same,pIC50,D(4) dopamine receptor,< 5.00
same,pIC50,[7],< 5.00
same,pIC50,[8],< 5.00
same,pIC50,[9],< 5.00
same,pIC50,[10],< 5.00
CCN(CC)C(=O)[C@@H]1C=C2c3cccc4[nH]cc(c34)C[C@H]2N(C(=O)Nc2ccncc2)C1,pIC50,[1],5.70
same,pIC50,[11],5.17
CCN(CC)C(=O)[C@@H]1C=C2c3cccc4[nH]cc(c34)C[C@H]2N(C(=O)Nc2cccnc2)C1,pIC50,[1],6.55
same,pIC50,[11],7.17
CCN(CC)C(=O)[C@@H]1C=C2c3cccc4[nH]cc(c34)C[C@H]2N(C(=O)Oc2ccccc2)C1,pIC50,[1],6.10
same,pIC50,[11],6.09
CCN(CC)C(=O)[C@@H]1C=C2c3cccc4c3c(cn4C)C[C@H]2N(C(=O)Nc2ccccc2)C1,pIC50,[1],6.66
same,pIC50,[11],7.22
CCN(CC)C(=O)[C@@H]1C=C2c3cccc4[nH]cc(c34)C[C@H]2N(C(=O)NC2CCCCC2)C1,pIC50,[1],6.75
same,pIC50,[11],7.11
CCN(CC)C(=O)[C@@H]1C=C2c3cccc4c3c(cn4Cc3ccccc3)C[C@H]2N(C(=O)Nc2ccccc2)C1,pIC50,[1],6.23
same,pIC50,[11],6.29
CCN(CC)C(=O)[C@@H]1C=C2c3cccc4[nH]cc(c34)C[C@H]2N(C(=O)Nc2ccc(C)cc2)C1,pIC50,[1],6.50
same,pIC50,[11],7.00
CCN(CC)C(=O)[C@@H]1C=C2c3cccc4[nH]cc(c34)C[C@H]2N(C(=O)Nc2ccccn2)C1,pIC50,[1],6.37
same,pIC50,[11],7.21
CCN(CC)C(=O)[C@@H]1CC2c3cccc4[nH]cc(c34)C[C@H]2N(C(=O)Nc2ccccc2)C1 (some centres not stated),pIC50,[1],5.28
same,pIC50,[11],5.71
CCN(CC)C[C@@H]1C=C2c3cccc4[nH]cc(c34)C[C@H]2N(C(=O)Nc2ccccc2)C1,pIC50,[1],< 5.00
same,pIC50,[11],< 5.00
CCN(CC)C(=O)[C@@H]1C=C2c3cccc4[nH]cc(c34)C[C@H]2N(C(=O)N(C)c2ccccc2)C1,pIC50,[1],< 5.00
same,pIC50,[11],< 5.00
CCN(CC)C(=O)[C@@H]1C=C2c3cccc4[nH]cc(c34)C[C@H]2N(C(=O)Nc2cc(OC)c(OC)c(OC)c2)C1,pIC50,[1],5.52
same,pIC50,[11],6.25
CCN(CC)C(=O)[C@@H]1C=C2c3cccc4[nH]cc(c34)C[C@H]2N(C(=O)Nc2ccccc2C)C1,pIC50,[1],6.84
same,pIC50,[11],7.55
CCN(CC)C(=O)[C@@H]1C=C2c3cccc4[nH]cc(c34)C[C@H]2N(C(=O)Nc2cccc(C)c2)C1,pIC50,[1],6.64
same,pIC50,[11],7.35
CCN(CC)C(=O)[C@H]1C=C2c3cccc4[nH]cc(c34)C[C@H]2N(C(=O)Nc2ccccc2)C1,pIC50,[1],< 5.00
CCN(CC)C(=O)[C@@H]1C=C2c3cccc4[nH]cc(c34)C[C@H]2N(C(=O)Nc2ccccc2)C1,pIC50,[1],7.27
same,pIC50,[12],6.70
same,pIC50,[11],7.74
same,pIC50,[13],7.52
same,pIC50,Cytochrome P450 1A2,< 5.00
same,pIC50,Cytochrome P450 2C9,< 5.00
same,pIC50,Cytochrome P450 2C19,< 5.00
same,pIC50,Cytochrome P450 2D6,< 5.00
same,pIC50,Cytochrome P450 3A4,< 5.00
same,pIC50,[14],< 4.52
same,logP,[15],4.2
same,solubility,[16],5 µg/mL
same,solubility,[17],5 µg/mL
same,fraction unbound,[18],0.01
same,fraction unbound,[19],0.02
same,pIC50,[20],5.44
same,pIC50,[2],6.12
same,pIC50,[3],5.61
same,pIC50,[4],< 5.00
same,pIC50,[5],5.02
same,pIC50,[6],< 5.00
same,pIC50,D(1A) dopamine receptor,5.31
same,pIC50,D(2) dopamine receptor,5.80
same,pIC50,D(3) dopamine receptor,6.18
same,pIC50,D(4) dopamine receptor,5.58
same,pIC50,[7],5.39
same,pIC50,[8],5.71
same,pIC50,[9],6.67
same,pIC50,[10],5.24
